One series is filed under the species Cavia porcellus. As to the kind of experiment: Selectivity ratio of Ki for Dunkin Hartley guinea pig brain sigma-2 receptor to Ki for Dunkin Hartley guinea pig brain sigma-1 receptor.
Series [1] in a line: Displacement of [3H]-DTG from sigma-2 receptor in Dunkin Hartley guinea pig brain membrane after 120 mins by liquid scintillation counting analysis in presence of (+)-SKF10047. Further details: species or system Cavia porcellus. Background: Displacement assays read how much labelled ligand stays bound in the presence of the test substance.
Series [2] has as its target Sigma non-opioid intracellular receptor 1 (Cavia porcellus, UniProt Q60492). Briefly: Displacement of [3H]-(+)-pentazocine from sigma-1 receptor in Dunkin Hartley guinea pig brain membranes after 180 mins by liquid scintillation counting analysis. On the set-up: species or system Membrane.
Series [3] in a line: Acute toxicity in po dosed Kun Ming mouse after 24 hrs. The class given is organism-based. The following applies: in vivo.
Series [4] deals with Mus musculus. As to the kind of experiment: Antinociceptive activity in Kun Ming mouse pain model assessed as reduction in licking and biting time during phase-2 at 80 mg/kg, ip administered 15 mins prior to formalin challenge relative to vehicle-treated control. The format is functional. The following applies: route intraperitoneal. In a few lines:
(§1)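 Kun Ming mice (20 ± 2.0 g), 10–12 per group, given vehicle (30% PEG 400) or drug ip at 10 mL/kg 15 min before intraplantar formalin. Time spent licking or biting the injected paw scored at 0–5 min (phase I) and 15–45 min (phase II). Effect (%) = (LTV − LTD)/LTV × 100.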

Series [5] relates to Mus musculus. As to the kind of experiment: Antinociceptive activity in Kun Ming mouse pain model assessed as reduction in licking and biting time during phase-1 at 80 mg/kg, ip administered 15 mins prior to formalin challenge relative to vehicle-treated control. The format is functional. The following applies: route intraperitoneal. Summed up: as §1

Sequence of Sigma non-opioid intracellular receptor 1 (Q60492 whole entry): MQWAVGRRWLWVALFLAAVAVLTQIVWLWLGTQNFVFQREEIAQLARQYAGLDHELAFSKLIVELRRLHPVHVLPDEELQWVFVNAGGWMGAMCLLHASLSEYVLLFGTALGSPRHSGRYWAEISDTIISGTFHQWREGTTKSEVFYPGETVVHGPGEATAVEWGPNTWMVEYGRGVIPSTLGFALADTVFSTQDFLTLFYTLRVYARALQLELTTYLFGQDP

Turning to `Cc1cc(OCCCN2CCCN(C)CC2)nc(-c2ccccc2)n1`, the Ratio Ki in the series listed under Cavia porcellus was 69.2. The Ki in series [1] came out at 1300 nM; in series [2], 18.7 nM.
Turning to `CCCc1cc(OCCCN2CCCC2)nc(-c2ccccc2)n1`, the Ratio Ki in the series filed under Cavia porcellus is 35.8. Besides, the Ki in series [1] was 1400 nM; in series [2], 38.9 nM.
For the molecule `Cc1cc(OCCOCCN2CCOCC2)nc(-c2ccccc2)n1`, the Ratio Ki in the series listed under Cavia porcellus stood at 4.6. Moreover, the results for the Ki in series [1] and in series [2] were 1920 nM and 422 nM, respectively.
As for `Cc1nc(C2CC2)nc(OCCCN2CCCCC2)c1Cl`, the Ratio Ki in the series filed under Cavia porcellus was found to be 33.6. Also, the Ki was 1330 nM in series [1] and 39.5 nM in series [2].
In the case of `FC(F)(F)c1cc(OCCCN2CCCC2)nc(-c2ccccc2)n1`, in the series listed under Cavia porcellus, the Ratio Ki was 48. For the same molecule, the Ki in series [1] worked out at 1330 nM; in series [2], 27.6 nM.
On the same counts, the results for `CCCc1cc(OCCCN2CCCCC2)nc(-c2ccccc2)n1` are 41.7, 1460 nM and 34.9 nM.
Regarding `c1ccc(-c2cc(OCCCN3CCCC3)nc(-c3ccccc3)n2)cc1`, the figures for the inhibitory constant (Ki) in series [1] and in series [2] were more than 2000 nM and 735 nM, respectively.
For `Cc1nc(-c2ccc(F)c(F)c2)nc(OCCCN2CCCCC2)c1Cl`, the inhibition constant (Ki) in series [1] was 943 nM; in series [2] it was 0.97 nM.
In the case of `Cc1cc(OCCCN2CCCCC2)nc(-c2ccccc2)n1`, the Ratio Ki in the series filed under Cavia porcellus came to 89.1. Besides, the Ki in series [1] came out at 1050 nM; in series [2], 11.8 nM.
Take `Cc1cc(OCCCCN2CCOCC2)nc(-c2ccccc2)n1`: in the series filed under Cavia porcellus, the Ratio Ki came to 11.2. Further, the Ki in series [1] was 1070 nM; in series [2] it was 95.2 nM.
As to `Cc1cc(OCCCN2CCN(c3ccccc3)CC2)nc(-c2ccccc2)n1`, the Ki in series [1] and in series [2] was more than 2000 nM each time.
`c1ccc(-c2nc(OCCCN3CCCCC3)cc(C3CC3)n2)cc1`: the Ki is more than 2000 nM in series [1] and 253 nM in series [2].
For `Cc1cc(OCCCN(C)C)nc(-c2ccccc2)n1`, the Ki in series [1] is more than 2000 nM; in series [2] it was 82.3 nM.
Turning to `COc1cc(OCCCN2CCCC2)nc(-c2ccccc2)n1`, the Ratio Ki in the series filed under Cavia porcellus was 46.2. Moreover, the Ki in series [1] worked out at 892 nM; in series [2], 19.3 nM.
For `Cc1cc(OCCCN2CCN(C(=O)OC(C)(C)C)CC2)nc(-c2ccccc2)n1`, the inhibition constant (Ki) in series [1] and in series [2] was more than 2000 nM in each case.
In the case of `Cc1cc(OCCCCCN2CCOCC2)nc(-c2ccccc2)n1`, the Ki is more than 2000 nM in series [1] and 389 nM in series [2].
In the same order, the values of `Cc1cc(OCCN2CCOCC2)nc(-c2ccccc2)n1` are more than 2000 nM and more than 2000 nM.
As to `Cc1cc(OCC(O)CN2CCOCC2)nc(-c2ccccc2)n1` (centres undefined), the Ratio Ki in the series filed under Cavia porcellus worked out at 3.4. Also, the Ki in series [1] was determined as 1640 nM; in series [2], 486 nM.
As for `Cc1nc(C)c(Cl)c(OCCCN2CCCCC2)n1`, in the series filed under Cavia porcellus, the Ratio Ki turned out to be 18.4. Besides, the Ki in series [1] was found to be 1080 nM; in series [2] it was 58.8 nM.
For the molecule `Cc1nc(-c2ccc(F)cc2)nc(OCCCN2CCCCC2)c1Cl`, in series [3], the LD50 at 24 h is 884 mg/kg. The inhibitory constant (Ki) is 1330 nM in series [1] and 1.14 nM in series [2].
For the molecule `Cc1cc(OCCCN2CCC(O)CC2)nc(-c2ccccc2)n1`, the Ratio Ki in the series filed under Cavia porcellus was found to be 3.8. Also, the Ki was found to be 1760 nM in series [1] and 462 nM in series [2].
Regarding `Cc1cc(OCCCN2C(C)(C)CCCC2(C)C)nc(-c2ccccc2)n1`, the values for the Ki in series [1] and in series [2] were more than 2000 nM and 377 nM, respectively.
As for `FC(F)(F)c1cc(OCCCN2CCCCC2)nc(-c2ccccc2)n1`, the Ratio Ki in the series filed under Cavia porcellus was 48. In addition, the figures for the Ki in series [1] and in series [2] were 1330 nM and 27.6 nM, respectively.
With `Cc1cc(OCCCN2CCOCC2)nc(-c2ccccc2)n1`, the Ratio Ki in the series listed under Cavia porcellus came to 26.1. Further, the results for the Ki in series [1] and in series [2] were 949 nM and 36.3 nM, respectively.
As to `Cc1nc(-c2ccccc2)nc(OCCCN2CCCCC2)c1F`, the Ratio Ki in the series filed under Cavia porcellus came to 363. Moreover, the Ki in series [1] came to 1360 nM; in series [2], 3.75 nM.
In the same order, the values of `Cc1nc(-c2ccccc2)nc(OCCCN2CCCC2)c1F` are 340, 1190 nM and 3.51 nM.
On the same counts, the results for `CCc1cc(OCCCN2CCCC2)nc(-c2ccccc2)n1` are 63.8, 1430 nM and 22.4 nM.
For the molecule `COc1ccc(-c2nc(C)c(Cl)c(OCCCN3CCCCC3)n2)cc1`, the Ratio Ki in the series listed under Cavia porcellus turned out to be 332. Further, the Ki in series [1] came out at 1290 nM.
As for `COc1cc(OCCCN2CCCCC2)nc(-c2ccccc2)n1`, in the series filed under Cavia porcellus, the Ratio Ki was found to be 46.2. In addition, the Ki was found to be 892 nM in series [1] and 19.3 nM in series [2].
Take `CCCN(CCC)CCCOc1cc(C)nc(-c2ccccc2)n1`: the Ratio Ki in the series filed under Cavia porcellus came to 27.5. The Ki in series [1] was determined as 1070 nM; in series [2], 38.8 nM.
`Cc1cc(OCCCCCCN2CCOCC2)nc(-c2ccccc2)n1`: the inhibitory constant (Ki) in series [1] and in series [2] was more than 2000 nM throughout.
As for `Cc1cc(OCCN2CCOCC2)nn1-c1ccc2ccccc2c1`, the Time is 33.16 s in the series with Mus musculus [4] and 10.65 s in the series with Mus musculus [5].
With `Cc1cc(OCCCN2CCC(=O)CC2)nc(-c2ccccc2)n1`, in the series listed under Cavia porcellus, the Ratio Ki was determined as 4.7. Moreover, the results for the Ki in series [1] and in series [2] were 1490 nM and 319 nM, respectively.
On to `Cc1nc(-c2ccc(C(F)(F)F)cc2)nc(OCCCN2CCCCC2)c1Cl`, for which the LD50 at 24 h in series [3] turned out to be 377 mg/kg. In addition, the results for the Ki in series [1] and in series [2] were 1780 nM and 4.42 nM, respectively.
`c1ccc(-c2cc(OCCCN3CCCCC3)nc(-c3ccccc3)n2)cc1`: the Ki was more than 2000 nM in series [1] and 966 nM in series [2].
On to `Cc1cc(OCCCN2CCCC2)nc(-c2ccccc2)n1`, for which the Ratio Ki in the series filed under Cavia porcellus came out at 92.1. Further, the Ki came out at 1250 nM in series [1] and 13.6 nM in series [2].
`Cc1nc(-c2ccc(Cl)c(Cl)c2)nc(OCCCN2CCCCC2)c1Cl`: the Ki in series [1] was more than 2000 nM; in series [2], 89.8 nM.
In the case of `CCN(CC)CCCOc1cc(C)nc(-c2ccccc2)n1`, the Ratio Ki in the series filed under Cavia porcellus was found to be 28. The values for the Ki in series [1] and in series [2] were 1320 nM and 47.1 nM, respectively.
For the molecule `Cc1cc(OCCCN2CCN(C)CC2)nc(-c2ccccc2)n1`, in the series filed under Cavia porcellus, the Ratio Ki was found to be 58.3. The Ki worked out at 1320 nM in series [1] and 22.7 nM in series [2].
On the same counts, the results for `CC(C)c1cc(OCCCN2CCCCC2)nc(-c2ccccc2)n1` are 9.7, 1840 nM and 188 nM.
Turning to `c1ccc(-c2nc(OCCCN3CCCC3)cc(C3CC3)n2)cc1`, the inhibitory constant (Ki) is more than 2000 nM in series [1] and 278 nM in series [2].
In series [3], `Cc1nc(-c2ccccc2)nc(OCCCN2CCCC2)c1Cl` gave a median lethal dose (LD50) at 24 h of more than 2000 mg/kg. In addition, the Ki was determined as 1680 nM in series [1] and 4.02 nM in series [2].
Consider `Cc1cc(OC/C=C/CN2CCOCC2)nc(-c2ccccc2)n1`, for which, in the series filed under Cavia porcellus, the Ratio Ki was found to be 12.5. For the same molecule, the Ki in series [1] is 1450 nM; in series [2], 116 nM.
Consider `Cc1cc(OCCCN2CC(C)CC(C)C2)nc(-c2ccccc2)n1` (centres undefined), for which the Ratio Ki in the series listed under Cavia porcellus was 55. Further, the Ki in series [1] came to 1660 nM; in series [2] it was 30.2 nM.
For the molecule `CCc1cc(OCCCN2CCCCC2)nc(-c2ccccc2)n1`, the Ratio Ki in the series listed under Cavia porcellus was 55.6. The Ki in series [1] was found to be 1140 nM; in series [2] it was 20.5 nM.
On the same counts, the results for `Cc1nc(-c2ccccc2)nc(OCCCN2CCCCC2)c1C` are 128, 1220 nM and 9.51 nM.
Regarding `Cc1nc(-c2ccccc2)nc(OCCCN2CCCC2)c1C`, the Ratio Ki in the series listed under Cavia porcellus stood at 112. For the same molecule, the figures for the Ki in series [1] and in series [2] were 1280 nM and 11.4 nM, respectively.
With `Cc1ncnc(OCCCN2CCCCC2)c1Cl`, the Ratio Ki in the series listed under Cavia porcellus amounted to 5.9. Further, the values for the Ki in series [1] and in series [2] were 1100 nM and 187 nM, respectively.
Turning to `CCN1CCN(CCCOc2cc(C)nc(-c3ccccc3)n2)CC1`, the Ratio Ki in the series filed under Cavia porcellus came out at 38.5. Moreover, the Ki in series [1] is 1180 nM; in series [2], 30.6 nM.
For the molecule `Cc1nc(-c2ccc3ccccc3c2)nc(OCCCN2CCCCC2)c1Cl`, the values for the Ki in series [1] and in series [2] were more than 2000 nM and 102 nM, respectively.
Regarding `Cc1cc(OCCCN2CCC(C)CC2)nc(-c2ccccc2)n1`, the Ratio Ki in the series filed under Cavia porcellus was found to be 84.7. For the same molecule, the Ki in series [1] was determined as 1420 nM; in series [2], 16.7 nM.
`Cc1nc(-c2ccccc2)nc(OCCCN2CCCCC2)c1Cl` had an LD50 at 24 h in series [3] of 440 mg/kg. The Ki in series [1] stood at 1650 nM; in series [2], 2.33 nM.
On to `Cc1cc(OCCCN2CCNCC2)nc(-c2ccccc2)n1`, for which, in the series listed under Cavia porcellus, the Ratio Ki is 8. In addition, the Ki in series [1] was 1210 nM; in series [2], 151 nM.
In turn, `Cc1ccc(-c2nc(C)c(Cl)c(OCCCN3CCCCC3)n2)cc1` gave an LD50 at 24 h in series [3] of 1680 mg/kg. Further, the inhibitory constant (Ki) came out at 1550 nM in series [1] and 1.96 nM in series [2].
`CC(C)c1cc(OCCCN2CCCC2)nc(-c2ccccc2)n1`: the Ratio Ki in the series listed under Cavia porcellus turned out to be 5. The Ki in series [1] stood at 1090 nM; in series [2], 218 nM.

What is called Ki is the equilibrium dissociation constant of an inhibitor or competing ligand from its target. The LD50 is the dose expected to kill half of the subjects tested. High values mean lower toxicity, low ones greater toxicity.

The values are drawn from ChEMBL document CHEMBL3351343, “Synthesis and biological evaluation of novel sigma-1 receptor antagonists based on pyrimidine scaffold as agents for treating neuropathic pain” (J Med Chem, 2014).
